Measurements published in PubChem BioAssay AID623869 (Vanderbilt High Throughput Screening Facility, 2012).
About 75 (4%) of roughly 2,100 compounds were called active.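 How the source made its calls: active means calcium fluorescence trace judged by eye to show a response, as agonist, enhancer of the glutamate response, or inhibitor; inactive means trace judged by eye to show no response.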 The full list was thinned out, with actives kept by preference.

The compounds below were run against Metabotropic glutamate receptor 8 (Rattus norvegicus) (UniProt P70579) (assay: mGlu8-mediated intracellular calcium response modulators – cell-based, HEK293 rmGlu8, Gqi9 chimera, Fluo-4 calcium, counter-screen for GIRK activator project, confirmation (AID 623869)). Settings: HEK293 rmGlu8/Gqi9 calcium flux, Fluo-4 fluorescence; glutamate at EC20 added after compound.
How it was run: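 System – HEK-293 cells stably expressing rat mGlu8, plus transient chimeric Gqi9 · Medium – HEPES-buffered HBSS, pH 7.4 · Also added – EC20 glutamate · Compound – one dose, 20 µM addition solution, 0.2% DMSO · Times – compound 4 min before glutamate, then 2 min recording · Measured by – Fluo-4 calcium fluorescence sampled at 1 Hz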

Sequence of Metabotropic glutamate receptor 8 (Rattus norvegicus) (P70579 whole entry, looked up): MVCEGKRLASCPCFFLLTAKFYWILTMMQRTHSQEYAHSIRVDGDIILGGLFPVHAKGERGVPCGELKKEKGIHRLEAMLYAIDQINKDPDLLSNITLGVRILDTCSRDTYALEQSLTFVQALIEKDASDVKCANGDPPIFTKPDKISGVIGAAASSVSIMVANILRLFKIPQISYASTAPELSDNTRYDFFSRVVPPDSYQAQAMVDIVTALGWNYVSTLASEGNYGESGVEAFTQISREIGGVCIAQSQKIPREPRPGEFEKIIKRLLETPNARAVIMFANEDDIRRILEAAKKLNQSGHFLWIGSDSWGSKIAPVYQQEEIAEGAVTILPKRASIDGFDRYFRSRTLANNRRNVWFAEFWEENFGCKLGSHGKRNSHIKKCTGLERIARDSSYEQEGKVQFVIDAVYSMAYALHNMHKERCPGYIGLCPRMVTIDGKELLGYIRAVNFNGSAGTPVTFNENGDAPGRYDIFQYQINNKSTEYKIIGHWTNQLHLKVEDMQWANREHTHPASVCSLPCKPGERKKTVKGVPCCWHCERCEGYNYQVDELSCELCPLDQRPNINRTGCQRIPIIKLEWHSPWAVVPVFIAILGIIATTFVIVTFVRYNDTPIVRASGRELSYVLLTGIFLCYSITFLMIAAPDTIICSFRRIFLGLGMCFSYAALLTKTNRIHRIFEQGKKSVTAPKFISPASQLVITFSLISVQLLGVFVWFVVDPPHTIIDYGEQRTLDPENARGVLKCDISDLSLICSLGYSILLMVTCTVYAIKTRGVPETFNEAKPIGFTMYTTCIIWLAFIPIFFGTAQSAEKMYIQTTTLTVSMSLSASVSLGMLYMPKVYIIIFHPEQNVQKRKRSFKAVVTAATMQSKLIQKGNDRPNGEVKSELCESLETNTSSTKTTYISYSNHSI

Row | SMILES | outcome
1 | Cc1ccccc1-n1c(SCc2ccccn2)nc2n[nH]c(C)c2c1=N | active; 2
2 | S=C(Nc1ccc(Oc2ccccc2)cc1)NC1CCCC1 | active; 2
3 | Cc1ccccc1C(=O)NNC(=S)NC(=O)c1ccc(Cl)cc1Cl | active; 1
4 | COc1ccc(CNc2nc(-c3cccnc3)nn2C(=O)c2ccco2)cc1 | active; 2
5 | O=C(Nc1ccc2[nH]c(=S)sc2c1)c1ccccc1 | inactive; 0
6 | COc1ccc(N2CCN(c3nc4c(c(=O)n(C)c(=O)n4C)n3Cc3ccccc3)CC2)cc1 | inactive; 0
7 | CC(C)C(=O)Nc1ccccc1N1CCN(C(=O)c2ccccc2)CC1 | inactive; 0
8 | CCOC(=O)c1c(NS(=O)(=O)Cc2ccccc2)sc2c1CCCC2 | inactive; 0
9 | CCCCOc1ccc(C(=O)NNC(=S)NC(=O)CC)cc1 | inactive; 0
10 | S=c1[nH]cnc2scc(-c3ccccc3)c12 | inactive; 0
11 | O=C(Nc1nnc(-c2ccc(Cl)cc2)o1)c1nc2ccccc2s1 | inactive; 0
12 | COc1ccccc1C(=O)N1c2ccccc2Sc2ccccc21 | inactive; 0
13 | C=CCn1c(=S)[nH]c2ccc(Br)cc2c1=O | inactive; 0
14 | CCOc1ccc(-c2nc(-c3ccc(OC)c(OC)c3)no2)cc1OCC | inactive; 0
15 | Cc1ccc2nc(-c3ccc(O)cc3)c(Nc3ccc4c(c3)OCCO4)n2c1 | inactive; -1
16 | Cc1onc(-c2ccccc2)c1C(=O)NC(=S)Nc1sc2c(c1C#N)CCCC2 | inactive; 0
17 | S=c1nc(-c2ccc(Br)cc2)oc2c1CCCC2 | inactive; 0
18 | O=C(NC(=S)N1CCN(Cc2ccc3c(c2)OCO3)CC1)c1cccc(Br)c1 | inactive; 0
19 | CC(C)c1nc(N2CCOCC2)c(C#N)c2c1CCCC2 | inactive; 0
20 | Cc1cccc(C(=O)NC(=S)NNC(=O)c2ccccc2Cl)c1 | active; 1
21 | CC(Oc1ccc2ccccc2c1)C(=O)NNC(=S)NC(=O)c1ccco1 (stereo not given) | inactive; 4
22 | O=C(NNC(=O)c1sccc1-n1cccc1)c1ccc(Cl)cc1 | inactive; 0
23 | CCOC(=O)c1ccc(NC(=S)NC2CCCC2)cc1 | inactive; 4
24 | Cc1ccc(/C=N/n2c(-c3cccs3)n[nH]c2=S)cc1 | inactive; 0

Row | SMILES | outcome
25 | CCOc1cc(-c2noc(-c3cccnc3)n2)ccc1OC | inactive; 0
26 | CCOC(=S)NC(=O)c1sc2ccccc2c1Cl | inactive; 0
27 | COc1ccc(NC(=S)Nc2ccc(OCc3ccccc3)cc2)cc1OC | inactive; 0
28 | O=C(COc1ccccc1)NC(=S)Nc1cccc([N+](=O)[O-])c1 | inactive; 0
29 | Cc1cccc(C(=O)NNC(=O)C(=O)NC(C)(C)C)c1 | inactive; 0
30 | CCOc1ccc2nc(/N=C/c3c(C)[nH]n(-c4ccccc4)c3=O)sc2c1 | inactive; 0
31 | O=C(N/N=C1/C(=O)c2cccc3cccc1c23)c1ccc(Cl)cc1 | inactive; 0
32 | Cc1ccc(C)c(NC(=S)NNC(=O)c2csc3c2CCCC3)c1 | inactive; 0
33 | O=C(c1ccco1)N1CCN(c2ncnc3scc(-c4cccs4)c23)CC1 | active; 2
34 | CCC1(c2ccc(Cl)cc2)NC(=S)N(c2ccccc2)N1 (stereo not given) | inactive; 0
35 | Cc1ccccc1OCC(=O)NNC(=S)NC(=O)c1ccco1 | active; 1
36 | Cc1cccc(C(=O)NC(=S)Nc2ccccc2C(F)(F)F)c1 | inactive; 0
37 | Cc1ccccc1C(=O)Nc1ccccc1C(=O)N/N=C\c1ccco1 | inactive; 0
38 | CC(C)COn1c(=S)[nH]c2ccccc2c1=O | inactive; 0
39 | O=C(CNC(=S)NC(=O)c1cccs1)c1ccccc1 | inactive; 0
40 | C=C(C)CNC(=S)Nc1nc2c(cc1C(=O)OCC)CCCC2 | inactive; 0
41 | COc1ccc(C(=O)NNC(=S)NC(=O)c2ccco2)cc1 | inactive; 4
42 | Cn1c(=O)c2c(nc(-n3ccnc3)n2Cc2ccccc2)n(C)c1=O | inactive; 0
43 | CCCOc1ccc(C(=O)NNC(=S)NC(=O)CC)cc1 | inactive; 0
44 | Cc1ccc(C)c(C(=O)c2c(C)nc3sccn23)c1 | active; -1
45 | COC(=O)c1ccccc1NC(=S)NC(=O)COc1ccc(C)cc1 | inactive; 0
46 | CCC(C)(C)NC(=O)C(c1ccc(F)cc1)N(Cc1ccco1)C(=O)c1cnccn1 (stereo not given) | inactive; 0
47 | Cc1ccccc1NC(=S)NNC(=O)c1csc2c1CCC(C)C2 (stereo not given) | inactive; 0
48 | COc1ccc(-c2nnc3sc(C4CCCCC4)nn23)cc1OC | active; 2

Row | SMILES | outcome
49 | Oc1ccccc1CNc1ccc(Br)cn1 | active; -1
50 | COC(=O)c1ccc(CSc2nnc(Nc3ccccc3OC)s2)o1 | inactive; 0
51 | COc1ccc(C(=O)NC(=S)NNC(=O)CCc2ccccc2)cc1 | active; 1
52 | CCCc1nnc2n1N=C(c1ccc(OC)c(OC)c1)CS2 | active; 2
53 | O=C(NC(=S)Nc1ccccc1N1CCOCC1)c1ccco1 | inactive; 0
54 | C=CCN(CC=C)C(=S)NC(=O)c1ccc(OC)c(Br)c1 | inactive; 0
55 | S=c1[nH]nc(-c2ccccn2)n1/N=C/c1ccc(Br)s1 | inactive; 0
56 | Cc1ccc(N=C2CCCN2Cc2ccccc2)c(C#N)c1 | inactive; 0
57 | Cc1sc2nc(C(C)C)nc(SCC(=O)N3c4ccccc4CC3C)c2c1C (stereo not given) | inactive; 0
58 | O=S(=O)(Nc1nc(-c2sccc2Cl)cs1)c1cc(Cl)ccc1Cl | active; -1
59 | O=C(NC(Nc1nc2ccc([N+](=O)[O-])cc2s1)(C(F)(F)F)C(F)(F)F)c1ccccc1 | inactive; 4
60 | COC(=O)c1ccccc1NC(=S)NC(=O)COc1ccccc1 | inactive; 0
61 | Brc1ccccc1C1=Nn2c(nnc2-c2ccccc2)SC1 | inactive; 0
62 | CCc1cc2cccc(C)c2nc1SCC(=O)c1ccc(NC(C)=O)cc1 | inactive; 0
63 | CCCN(CCC)CCCNC(=O)c1cc2c(=O)n(C)c3ccccc3c2n1C | inactive; 0
64 | CN(C)CCCNC(=O)c1ccc(-c2nc(-c3ccc(Cl)cc3)cs2)cc1 | inactive; 0
65 | Cc1ccccc1C(=O)NC(=S)Nc1ccc(Oc2ccc(Cl)cc2)cc1 | inactive; 4
66 | CC(C)CNC(=S)NC(=O)c1ccc([N+](=O)[O-])cc1 | inactive; 0
67 | Cc1ccc(-c2cc(-c3n[nH]c(=S)o3)c3ccccc3n2)cc1 | inactive; 0
68 | C=CCn1c(=S)[nH]c2sc3c(c2c1=O)CCC3 | inactive; 0
69 | CCC(Sc1ccc2nnc(-c3ccc(F)cc3)n2n1)C(=O)OC (stereo not given) | inactive; 0
70 | CCCN(CC1CC1)C(=S)Nc1ccc(Oc2ccccc2)cc1 | inactive; 0
